Legend:
[1] = biological target: T1, Tyrosine-protein phosphatase non-receptor type 22 (Homo sapiens, UniProt Q9Y2R2); assay: Inhibition of recombinant human LYP using p-nitrophenyl phosphate as substrate preincubated for 10 mins followed by substrate addition and measured every minute for 10 mins by UV-VIS spectrophotometric analysis
T1 sequence (Q9Y2R2 whole entry): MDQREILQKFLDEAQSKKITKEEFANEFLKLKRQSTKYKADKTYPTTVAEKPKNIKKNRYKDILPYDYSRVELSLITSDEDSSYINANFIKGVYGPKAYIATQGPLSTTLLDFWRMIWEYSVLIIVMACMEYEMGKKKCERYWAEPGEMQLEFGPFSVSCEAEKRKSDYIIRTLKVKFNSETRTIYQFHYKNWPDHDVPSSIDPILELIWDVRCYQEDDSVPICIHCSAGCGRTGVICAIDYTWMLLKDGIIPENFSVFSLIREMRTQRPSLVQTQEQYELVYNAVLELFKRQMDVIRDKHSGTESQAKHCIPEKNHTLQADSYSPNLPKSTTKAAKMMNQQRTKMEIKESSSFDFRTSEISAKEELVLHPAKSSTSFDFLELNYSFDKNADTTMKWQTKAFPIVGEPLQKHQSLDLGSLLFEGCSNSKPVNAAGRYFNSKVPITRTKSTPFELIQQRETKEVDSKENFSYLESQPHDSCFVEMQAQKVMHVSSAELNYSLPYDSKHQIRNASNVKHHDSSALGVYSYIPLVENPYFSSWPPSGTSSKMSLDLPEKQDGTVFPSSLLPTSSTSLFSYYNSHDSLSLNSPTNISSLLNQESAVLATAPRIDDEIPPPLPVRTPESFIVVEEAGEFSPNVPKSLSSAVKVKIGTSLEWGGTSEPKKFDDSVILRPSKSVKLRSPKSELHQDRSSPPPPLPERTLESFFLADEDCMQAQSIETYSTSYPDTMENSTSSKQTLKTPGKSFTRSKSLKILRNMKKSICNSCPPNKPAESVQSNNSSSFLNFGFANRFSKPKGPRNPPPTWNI
Method in brief: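 Recombinant PTP at PtpB 50 nM, LYP 169 nM, PTP-PEST 205 nM or PTP1B 38 nM, in 20 mM imidazole pH 7.0. Inhibitor (0.5–50 µM, DMSO ≤4% v/v) premixed with enzyme 10 min at 37 °C. Started with 10 mM pNPP. A410 each min for 10 min. Activity from 7 min minus 2 min. IC50 by linear regression. Triplicate.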

[2] = biological target: T2, Low molecular weight protein-tyrosine phosphatase A (Mycobacterium tuberculosis, UniProt P9WIA1); assay: Non-competitive inhibition of Mycobacterium tuberculosis PtpA using p-nitrophenyl phosphate as substrate by Michaelis-Menten plot analysis
T2 sequence (P9WIA1 whole entry): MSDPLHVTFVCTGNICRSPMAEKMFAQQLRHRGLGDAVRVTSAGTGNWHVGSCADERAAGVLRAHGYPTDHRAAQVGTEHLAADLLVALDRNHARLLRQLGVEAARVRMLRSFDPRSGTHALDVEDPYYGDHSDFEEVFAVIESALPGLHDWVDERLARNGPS
Method in brief: (§1)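 Mtb PtpA-catalysed pNPP hydrolysis with pNPP varied 0.2–20 mM at each of three inhibitor concentrations. Rates expressed as specific activity (µmol pNPP min-1 mg-1). Vmax and Km fitted to Michaelis–Menten equation. Ki from non-linear fits to competitive or non-competitive inhibition equation, at least three independent experiments.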

[3] = biological target: T3, Low molecular weight protein-tyrosine phosphatase A (Mycobacterium tuberculosis) (UniProt P9WIA1); assay: Inhibition of recombinant Mycobacterium tuberculosis PtpA at 25 uM using p-nitrophenyl phosphate as substrate preincubated for 10 mins followed by substrate addition and measured every minute for 10 mins by UV-VIS spectrophotometric analysis
T3 sequence (whole entry): T2 sequence (P9WIA1 whole entry)
Method in brief: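 Single-point screen at 25 µM final (from 1 mM DMSO stock, 2.5% DMSO final). 50 nM recombinant Mtb PtpA in 20 mM imidazole pH 7.0, premixed with compound 10 min at 37 °C. Reaction started with 10 mM pNPP. A410 read each min for 10 min at 37 °C. Residual activity from absorbance difference 7 min minus 2 min versus no-inhibitor wells. Triplicate.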

[4] = Selectivity index, ratio of IC50 for recombinant Yersinia enterocolitica YopH to IC50 for recombinant Mycobacterium tuberculosis PtpA
[5] = Selectivity index, ratio of IC50 for recombinant human PTP-PEST to IC50 for recombinant Mycobacterium tuberculosis PtpA
Method in brief: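 Selectivity index calculated as IC50 for PtpB, LYP, PTP-PEST or PTP1B divided by IC50 for PtpA. Both IC50 values come from pNPP hydrolysis at 37 °C with 10 min enzyme–inhibitor premix and A410 readout, using 0.5–50 µM inhibitor.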

[6] = biological target: T2, Low molecular weight protein-tyrosine phosphatase A; assay: Competitive inhibition of Mycobacterium tuberculosis PtpA using p-nitrophenyl phosphate as substrate by Michaelis-Menten plot analysis; method in brief: as §1

S=C(N/N=C/c1ccc(-c2ccccc2)cc1)Nc1cccc2ccccc12
IC50 [1]: > 50 µM | Ki [2]: 5.6 µM | inhibition [3]: 79.7% | Ratio IC50 [4]: 0.9 | Ratio IC50 [5]: > 6.8

Cc1ccc(NC(=S)N/N=C/c2ccc(-c3cc(C(F)(F)F)ccc3Cl)o2)cc1
IC50 [1]: > 50 µM | inhibition [3]: 66% | Ki [6]: 12 µM | Ratio IC50 [4]: 0.8 | Ratio IC50 [5]: > 5.5

FC(F)(F)c1ccc(Cl)c(-c2ccc(/C=N/NC(=S)Nc3cccc4ccccc34)o2)c1
IC50 [1]: > 50 µM | Ki [2]: 1.7 µM | inhibition [3]: 86.7% | Ratio IC50 [4]: 0.9 | Ratio IC50 [5]: 5.4

O=[N+]([O-])c1ccc(/C=N/NC(=S)Nc2cccc3ccccc23)cc1
IC50 [1]: > 50 µM | Ki [2]: 1.2 µM | inhibition [3]: 77.7% | Ratio IC50 [4]: 0.7 | Ratio IC50 [5]: > 5.3

Reference: ChEMBL document CHEMBL4261631, “Synthetic thiosemicarbazones as a new class of Mycobacterium tuberculosis protein tyrosine phosphatase A inhibitors” (Bioorg Med Chem, 2018)
